According to ChEMBL document CHEMBL1122593, “Phosphorus-nitrogen compounds. 24. Phosphoramide mustard carrier derivatives” (1984):
Where “and” joins values, the source holds several entries; their conditions need not be identical. Equal values may be shown once.

How the values were obtained:
[1] = test system: L1210; test: Antitumor activity against L1210 lymphoid leukemia and treated mean survival time per control mean survival time was determined at 500 mg/kg; format: functional, Mus musculus
Summary of the method: (§1)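 Mice bearing L1210 lymphoid leukaemia, tested by NCI contractors. Compound given as a single injection 1 day after tumour cell inoculation. T/C% = (treated/control) × 100.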

[2] = test system: L1210; test: Antitumor activity against L1210 lymphoid leukemia and treated mean survival time per control mean survival time was determined at 300 mg/kg; format: functional, Mus musculus; summary of the method: as §1
[3] = test system: Mus musculus; test: Antitumor activity against CD8F1 mammary tumor and treated mean survival time per control mean survival time was determined at 300 mg/kg; format: functional
Summary of the method: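 Mice bearing CD8F1 mammary tumour, tested by NCI contractors. Compound given as a single injection starting 20 days after tumour cell inoculation. T/C% = (treated/control) × 100.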

[4] = test system: P388; test: Antitumor activity against P388 Lymphocytic leukemia and treated mean survival time per control mean survival time was determined at 200 mg/kg; format: functional, Mus musculus
Summary of the method: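 Mice bearing P388 lymphocytic leukaemia, tested by NCI contractors. Compound given as five consecutive injections beginning 1 day after tumour cell inoculation. T/C% = (treated/control) × 100.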

[5] = Antitumor activity against Lewis lung carcinomia and treated mean survival time per control mean survival time was determined at 400 mg/kg; format: functional, Mus musculus
Summary of the method: (§2)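 Mice bearing Lewis lung carcinoma, tested by NCI contractors. Compound given as nine consecutive injections beginning 1 day after tumour cell inoculation. T/C% = (treated/control) × 100.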

[6] = Antitumor activity against Lewis lung carcinomia and treated mean survival time per control mean survival time was determined at 50 mg/kg; format: functional, Mus musculus; summary of the method: as §2

CC(C)N1C[C@@H](COc2cccc3ccccc23)O[P@@]1(=O)N(CCCl)CCCl (racemic)
T/C ([1]; 500 mg/kg): 130% and 110% and 90%

CC/C(=C(/CC)c1ccc(OP(N)(=O)N(CCCl)CCCl)cc1)c1ccc(OP(N)(=O)N(CCCl)CCCl)cc1 (centres undefined)
T/C [2]: 113% | T/C [3]: 39% | T/C ([4]; 200 mg/kg): 100% and 104%

CC/C(=C(/CC)c1ccc(OP(=O)(Cl)N(CCCl)CCCl)cc1)c1ccc(OP(=O)(Cl)N(CCCl)CCCl)cc1 (centres undefined)
T/C [1]: 100%

NP(=O)(Oc1c2occc2cc2ccc(=O)oc12)N(CCCl)CCCl (centres undefined)
T/C [4]: 114%

CC(C)N1C[C@H](COc2cccc3ccccc23)O[P@@]1(=O)N(CCCl)CCCl (racemic)
T/C [5]: 90% | T/C [6]: 95%

NP(=O)(Oc1cccc2c(OP(N)(=O)N(CCCl)CCCl)cccc12)N(CCCl)CCCl (centres undefined)
T/C [1]: 95%
